According to ChEMBL document CHEMBL3632581, “Dimers of Melampomagnolide B Exhibit Potent Anticancer Activity against Hematological and Solid Tumor Cells” (J Med Chem, 2015):

Assays:
CCRF-CEM = experiment: Cytotoxicity against human CCRF-CEM cells after 48 hrs by SRB assay; type: functional
Procedure, shortened: (§1)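 NCI-60 five-dose screen at 10−8 to 10−4 M. Cells were plated at 5,000–40,000/well in RPMI 1640 with 5% FBS and 2 mM L-glutamine, then preincubated 24 h, and time-zero plates were TCA-fixed. Compound was added from DMSO stocks and exposed 48 h at 37 °C. Cells were TCA-fixed, SRB-stained, and read at 515 nm. LC50 is the concentration halving the cell population through cell death.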

MOLT-4 = experiment: Cytotoxicity against human MOLT4 cells after 48 hrs by SRB assay; type: functional; details: MOLT-4, 48 h; procedure, shortened: as §1
HOP-62 = experiment: Cytotoxicity against human HOP62 cells after 48 hrs by SRB assay; type: functional; details: HOP-62, 48 h; procedure, shortened: as §1
HOP-92 = experiment: Cytotoxicity against human HOP92 cells after 48 hrs by SRB assay; type: functional; details: HOP-92, 48 h; procedure, shortened: as §1
NCI-H226 = experiment: Cytotoxicity against human NCI-H226 cells after 48 hrs by SRB assay; type: functional; details: NCI-H226, 48 h; procedure, shortened: as §1
NCI-H23 = experiment: Cytotoxicity against human NCI-H23 cells after 48 hrs by SRB assay; type: functional; details: NCI-H23, 48 h; procedure, shortened: as §1
NCI-H522 = experiment: Cytotoxicity against human NCI-H522 cells after 48 hrs by SRB assay; type: functional; details: NCI-H522, 48 h; procedure, shortened: as §1
COLO 205 = experiment: Cytotoxicity against human COLO205 cells after 48 hrs by SRB assay; type: functional; details: COLO 205, 48 h; procedure, shortened: as §1
HCC 2998 = experiment: Cytotoxicity against human HCC2998 cells after 48 hrs by SRB assay; type: functional; details: HCC 2998, 48 h; procedure, shortened: as §1
HCT-116 = experiment: Cytotoxicity against human HCT116 cells after 48 hrs by SRB assay; type: functional; details: HCT-116, 48 h; procedure, shortened: as §1
KM12 = experiment: Cytotoxicity against human KM12 cells after 48 hrs by SRB assay; type: functional; details: KM12, 48 h; procedure, shortened: as §1
SW-620 = experiment: Cytotoxicity against human SW620 cells after 48 hrs by SRB assay; type: functional; details: SW-620, 48 h
Procedure, shortened: (§2)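 NCI-60 screen: cells grown in RPMI 1640 with 5% FBS and 2 mM L-glutamine, plated at 5,000–40,000 cells/well by doubling time, and preincubated 24 h at 37 °C before drug. Drug was diluted from DMSO stock and given at five concentrations, 10−4 to 10−8 M, for 48 h. Cells fixed with cold TCA, SRB stained, OD read at 515 nm against time-zero and vehicle plates. LC50 taken as the concentration that halves cell population through cell death.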

SF-295 = experiment: Cytotoxicity against human SF295 cells after 48 hrs by SRB assay; type: functional; details: SF-295, 48 h; procedure, shortened: as §1
SNB-75 = experiment: Cytotoxicity against human SNB75 cells after 48 hrs by SRB assay; type: functional; details: SNB-75, 48 h; procedure, shortened: as §1
U-251 = experiment: Cytotoxicity against human U251 cells after 48 hrs by SRB assay; type: functional; details: U-251, 48 h; procedure, shortened: as §2
MDA-MB-435 = experiment: Cytotoxicity against human MDA-MB-435 cells after 48 hrs by SRB assay; type: functional; details: MDA-MB-435, 48 h; procedure, shortened: as §1
SK-MEL-2 = experiment: Cytotoxicity against human SK-MEL-2 cells after 48 hrs by SRB assay; type: functional; details: SK-MEL-2, 48 h; procedure, shortened: as §1
SK-MEL-5 = experiment: Cytotoxicity against human SK-MEL-5 cells after 48 hrs by SRB assay; type: functional; details: SK-MEL-5, 48 h; procedure, shortened: as §1
UACC-257 = experiment: Cytotoxicity against human UACC257 cells after 48 hrs by SRB assay; type: functional; details: UACC-257, 48 h; procedure, shortened: as §2
OVCAR-4 = experiment: Cytotoxicity against human OVCAR4 cells after 48 hrs by SRB assay; type: functional; details: OVCAR-4, 48 h; procedure, shortened: as §1
[1] = Cytotoxicity against human NCI-ADR-RES cells after 48 hrs by SRB assay; type: functional; procedure, shortened: as §1
SK-OV-3 = experiment: Cytotoxicity against human SKOV3 cells after 48 hrs by SRB assay; type: functional; details: SK-OV-3, 48 h; procedure, shortened: as §1
786-0 = experiment: Cytotoxicity against human 786-0 cells after 48 hrs by SRB assay; type: functional; details: 786-0, 48 h; procedure, shortened: as §1
A498 = experiment: Cytotoxicity against human A498 cells after 48 hrs by SRB assay; type: functional; details: A498, 48 h; procedure, shortened: as §1
ACHN = experiment: Cytotoxicity against human ACHN cells after 48 hrs by SRB assay; type: functional; procedure, shortened: as §1
RXF 393 = experiment: Cytotoxicity against human RXF393 cells after 48 hrs by SRB assay; type: functional; details: RXF 393, 48 h; procedure, shortened: as §1
SN12C = experiment: Cytotoxicity against human SN12C cells after 48 hrs by SRB assay; type: functional; procedure, shortened: as §1
UO-31 = experiment: Cytotoxicity against human UO31 cells after 48 hrs by SRB assay; type: functional; details: UO-31, 48 h; procedure, shortened: as §2
PC-3 = experiment: Cytotoxicity against human PC3 cells after 48 hrs by SRB assay; type: functional; details: PC-3, 48 h; procedure, shortened: as §1
MDA-MB-231 = experiment: Cytotoxicity against human MDA-MB-231 cells after 48 hrs by SRB assay; type: functional; details: MDA-MB-231, 48 h; procedure, shortened: as §1
T47D = experiment: Cytotoxicity against human T47D cells after 48 hrs by SRB assay; type: functional; procedure, shortened: as §2
MDA-MB-468 = experiment: Cytotoxicity against human MDA-MB-468 cells after 48 hrs by SRB assay; type: functional; details: MDA-MB-468, 48 h; procedure, shortened: as §1
[2] = Antileukemic activity against human AML02 cells after 24 hrs by annexin V/7-AAD staining-based flow cytometric analysis; type: functional, cell-based
Procedure, shortened: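 Primary AML specimens from consenting donors, isolated by Ficoll-Paque gradient and sometimes cryopreserved. Cells were held 1 h in serum-free IMDM with 20% BIT 9500, LDL and β-mercaptoethanol before drug (DMSO stock diluted in PBS, ≤0.5% DMSO final). Exposure was 24 h over 0.5-10 μM. Annexin V/7-AAD double-negative cells, normalized to vehicle, gave the EC50. Run in triplicate.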

[3] = Potency index, ratio of parthenolide EC50 to compound EC50 for human M9-ENL1 cells; type: functional
[4] = read-out: LC50 (the source's name)

C=C1C(=O)O[C@H]2[C@H]1CC/C(COC(=O)NCCCCNC(=O)OC/C1=C/CC[C@@]3(C)O[C@H]3[C@H]3OC(=O)C(=C)[C@@H]3CC1)=C\CC[C@@]1(C)O[C@@H]21
GI50 (CCRF-CEM): 0.27 µM | CC50 (CCRF-CEM; [4]): > 100 µM | GI50 (MOLT-4): 1.47 µM | CC50 (MOLT-4; [4]): > 100 µM | GI50 (HOP-62): 3.84 µM | CC50 (HOP-62; [4]): 46.1 µM | GI50 (HOP-92): 0.28 µM | CC50 (HOP-92; [4]): 46.1 µM | GI50 (NCI-H226): 11.4 µM | CC50 (NCI-H226; [4]): 81.6 µM | GI50 (NCI-H23): 2.18 µM | CC50 (NCI-H23; [4]): 30.4 µM | GI50 (NCI-H522): 0.16 µM | CC50 (NCI-H522; [4]): 0.84 µM | GI50 (COLO 205): 0.46 µM | CC50 (COLO 205; [4]): 5.79 µM | GI50 (HCC 2998): 2.35 µM | CC50 (HCC 2998; [4]): 9.73 µM | GI50 (HCT-116): 1.12 µM | CC50 (HCT-116; [4]): 6.19 µM | GI50 (KM12): 3.18 µM | CC50 (KM12; [4]): 43.3 µM | GI50 (SW-620): 0.58 µM | CC50 (SW-620; [4]): 5.56 µM | GI50 (SF-295): 13 µM | CC50 (SF-295; [4]): 57.7 µM | GI50 (SNB-75): 2.19 µM | CC50 (SNB-75; [4]): 66.3 µM | GI50 (U-251): 2.94 µM | CC50 (U-251; [4]): 33.3 µM | GI50 (MDA-MB-435): 1.24 µM | CC50 (MDA-MB-435; [4]): 9.42 µM | GI50 (SK-MEL-2): 1.77 µM | CC50 (SK-MEL-2; [4]): 29.3 µM | GI50 (SK-MEL-5): 3.33 µM | CC50 (SK-MEL-5; [4]): 41.4 µM | GI50 (UACC-257): 1.68 µM | CC50 (UACC-257; [4]): 22.9 µM | GI50 (OVCAR-4): 1.77 µM | CC50 (OVCAR-4; [4]): 30.5 µM | GI50 [1]: 37.7 µM | CC50 [1, 4]: > 100 µM | GI50 (SK-OV-3): 12.7 µM | CC50 (SK-OV-3; [4]): 50.4 µM | GI50 (786-0): 1.99 µM | CC50 (786-0; [4]): 9.11 µM | GI50 (A498): 6.36 µM | CC50 (A498; [4]): 43.9 µM | GI50 (ACHN): 3.44 µM | CC50 (ACHN; [4]): 39.8 µM | GI50 (RXF 393): 1.44 µM | CC50 (RXF 393; [4]): 7.84 µM | GI50 (SN12C): 2.75 µM | CC50 (SN12C; [4]): 39.5 µM | GI50 (UO-31): 7.61 µM | CC50 (UO-31; [4]): 47.7 µM | GI50 (PC-3): 2.55 µM | LC50 (concentration killing half the cell population) (PC-3): 30.5 µM | GI50 (MDA-MB-231): 1.53 µM | LC50 (MDA-MB-231): 6.83 µM | GI50 (T47D): 1.51 µM | CC50 (T47D; [4]): > 100 µM | GI50 (MDA-MB-468): 0.42 µM | LC50 (MDA-MB-468): 7.76 µM | EC50 [2]: 2 µM | Ratio EC50 [3]: 2
